Most compounds without a hit are left out; they make up all but 2.9% or so of the library.
VIM-2 inh = VIM-2 metallo-beta-lactamase inhibitors, primary screen, biochemical, epi-absorbance readout, Pseudomonas aeruginosa enzyme | purified VIM-2, nitrocefin hydrolysis, epi-absorbance fluorescence | inhibition, % at 5.6 µM | 290,000 tested, 0.89% active | AID 1527, 2009;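 active = inhibition above the mean of all tested compounds plus 3 SD, cutoff set per screening run, cut at about 7.5% in these data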;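 note: red hydrolysis product quenches plate fluorescence so inhibitors raise well fluorescence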
UBC9 SUMO inh = inhibitors of in vitro SUMOylation cascade, primary screen, biochemical, HTRF, uHTS | HTRF SUMOylation assay, SAE1/SAE2 + UBC9 | 290,000 tested, 0.36% active | SUMO-conjugating enzyme UBC9 (Homo sapiens), P63279 | AID 2006, 2009 | inhibition, % at 35 µM; in the data active = inhibition above about 50%, passing the limit was not always enough
Target sequence (P63279 whole entry, looked up): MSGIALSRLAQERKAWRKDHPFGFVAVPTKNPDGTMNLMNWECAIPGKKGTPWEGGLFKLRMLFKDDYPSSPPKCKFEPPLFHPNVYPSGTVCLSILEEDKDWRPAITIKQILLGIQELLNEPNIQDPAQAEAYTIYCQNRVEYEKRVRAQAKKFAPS
Mot1-301 SUMO = yeast Mot1-301 growth rescue at high temperature, primary screen, SUMOylation pathway inhibitor project, S. cerevisiae, ATP luminescence, 38.5C; growth rescue, % at 18.8 µM; 320,000 tested, 1% active; S. cerevisiae Mot1-301 growth rescue; percent above DMSO median, 100 means doubled;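 active = every valid replicate shows activation above 250% relative to neutral control wells; inactive = the rest, any valid replicate at or below 250%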
NALP1 inh = NALP1 inflammasome inhibitors in reconstituted yeast, colorimetric, S. cerevisiae, triplicate retest | S. cerevisiae NALP1/ASC/caspase-1 growth, X-gal OD620, 72 h | inhibition, % at 10 µM | 280,000 tested, 0.61% active; in the data active = inhibition mostly above about 24%, no sharp cut-off; inactive = mostly below about 32%
IMP-1 inhibitor = IMP-1 metallo-beta-lactamase inhibitors, primary screen, biochemical, epi-absorbance readout, Pseudomonas aeruginosa enzyme; AID 1556, 2009; purified IMP-1, nitrocefin hydrolysis, epi-absorbance fluorescence; metallo-beta-lactamase IMP-1 (Pseudomonas aeruginosa); inhibition, % at 5.6 µM; 290,000 tested, 0.45% active;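 active = inhibition above the mean plus 3 SD of all compounds in the same screening run, cut at about 4.5% in these data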
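Test system: recombinant IMP-1 enzyme, purified / Medium: HEPES buffer pH 7.1 with ZnSO4 and Brij 35 / Doses: single dose, 5.6 µM / Times: 25 °C, 15 min preincubation, 25 min reaction / Detection: Epi-absorbance via hydrolysed-nitrocefin quenching of white-plate fluorescence, 480/530 nm, EDTA stop / Evaluation: percent inhibition from optical density relative to buffer-blank wells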
FID counter = compounds displacing fluorescent DNA intercalator, primary screen, artefact control for HCV NS3 helicase inhibitor project, biochemical, FID fluorescence; DNA fluorescent intercalator displacement; inhibition, % at 7.9 µM; 290,000 tested, 0.17% active; in the data active = inhibition above about 37%;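 note: higher means more ethidium bromide displaced from hairpin DNA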
Yeast Mot1 SUMO = growth restoration of Mot1-301 yeast on galactose, dose response, SUMO pathway inhibitor project, whole organism, S. cerevisiae, ATP luminescence, cherry-picked samples. S. cerevisiae Mot1-301 galactose growth, 24 h; -100 = growth of slx-deleted rescue strain. 2,300 tested, under 10 active. AID 493004, 2010. shares compounds with Mot1-301 SUMO. growth activity, percent, % at 42 µM;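 active = Signal drops as the depositor expects, and the fitted half-maximal dose is no more than ten times the top valid tested dose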;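 note: more negative values mean stronger growth rescue toward the control strain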
Numbers stand for hits; ! = repeats disagree.

For CCOc1cc(NC(=O)c2cccs2)c(OCC)cc1NC(=O)CCC(=O)NCCN1CCOCC1 the results were VIM-2 inh inactive, UBC9 SUMO inh inactive, Mot1-301 SUMO 387.8, NALP1 inh inactive, IMP-1 inhibitor inactive, FID counter inactive and Yeast Mot1 SUMO inactive.
For O=C(CSc1nnc(-c2cccs2)n1-c1ccccc1)c1ccc2c(c1)OCCO2 the results were UBC9 SUMO inh inactive, Mot1-301 SUMO active, NALP1 inh inactive and Yeast Mot1 SUMO inactive.
Screening CCOc1cc(/C=N/NC(=O)C(=O)N/N=C/c2ccc(O)c(OCC)c2)ccc1O returned VIM-2 inh inactive, UBC9 SUMO inh inactive, Mot1-301 SUMO 768, NALP1 inh inactive, IMP-1 inhibitor inactive, FID counter inactive and Yeast Mot1 SUMO inactive.
`CC(=O)Nc1ccc(C(=O)NNC(=O)C2C3CCCCC32)cc1` (centres undefined) gave VIM-2 inh inactive, UBC9 SUMO inh inactive, Mot1-301 SUMO inactive, NALP1 inh inactive, IMP-1 inhibitor inactive and FID counter inactive.
`O=C(Nc1ncccn1)c1ccc(C(F)(F)F)cc1` gave VIM-2 inh inactive, UBC9 SUMO inh inactive, Mot1-301 SUMO 438, NALP1 inh inactive, IMP-1 inhibitor inactive, FID counter inactive and Yeast Mot1 SUMO inactive.
`O=C1NC2(CCCCC2)NN1c1ccccc1` gave VIM-2 inh inactive, UBC9 SUMO inh inactive, Mot1-301 SUMO 479.1, NALP1 inh inactive, IMP-1 inhibitor inactive, FID counter inactive and Yeast Mot1 SUMO inactive.
For C=CCn1cc(-c2ccc(Cl)cc2)cc(C#N)c1=O the results were VIM-2 inh inactive, UBC9 SUMO inh inactive, NALP1 inh inactive, IMP-1 inhibitor inactive and FID counter inactive.
Screening O=C(NCc1ccccc1)c1cccc(COc2ccc(Cl)cc2)c1 returned VIM-2 inh inactive, UBC9 SUMO inh inactive, Mot1-301 SUMO active, NALP1 inh inactive, IMP-1 inhibitor inactive, FID counter inactive and Yeast Mot1 SUMO inactive.
For CN1CCN(S(=O)(=O)c2ccc(Cl)cc2)CC1 the results were VIM-2 inh inactive, UBC9 SUMO inh inactive, Mot1-301 SUMO inactive, NALP1 inh inactive, IMP-1 inhibitor inactive and FID counter inactive.
Screening CCOC(=O)c1ccc(NC(=O)c2c(NC(=O)CCC(=O)O)sc3c2CCCCC3)cc1 returned VIM-2 inh inactive, UBC9 SUMO inh inactive, Mot1-301 SUMO 631, NALP1 inh inactive, IMP-1 inhibitor inactive, FID counter inactive and Yeast Mot1 SUMO inactive.
CCOc1ccc2[nH]c(=O)c(CN(Cc3ccco3)C(CC)c3nnnn3Cc3ccccc3)cc2c1 (centres undefined) was read as VIM-2 inh inactive, UBC9 SUMO inh inactive, Mot1-301 SUMO active, NALP1 inh inactive, IMP-1 inhibitor inactive, FID counter inactive and Yeast Mot1 SUMO inactive.
For Cc1nccn1CC(=O)N/N=C/c1cc(Br)cs1 the results were VIM-2 inh inactive, UBC9 SUMO inh inactive, Mot1-301 SUMO inactive, NALP1 inh inactive, IMP-1 inhibitor inactive and FID counter inactive.
Screening CCn1c(SCC(=O)Nc2cccc(NC(=O)c3ccco3)c2)nnc1-c1cccs1 returned VIM-2 inh inactive, UBC9 SUMO inh inactive, Mot1-301 SUMO inactive, NALP1 inh inactive, IMP-1 inhibitor inactive and FID counter inactive.
Screening CCN(C(=O)COc1ccc2ccc(=O)oc2c1)C1CCCCC1 returned Mot1-301 SUMO inactive.
O=C1c2cccc3c(N4CCCCC4)ccc(c23)C(=O)N1c1ccc(Cl)cn1 was read as VIM-2 inh inactive, IMP-1 inhibitor inactive and FID counter inactive.
`COc1ccc(CCNC(=O)COc2ncnc3ccccc23)cc1` gave VIM-2 inh inactive, UBC9 SUMO inh inactive, Mot1-301 SUMO inactive, NALP1 inh inactive, IMP-1 inhibitor inactive and FID counter inactive.
Screening O=C(Cc1cccs1)Nc1nnc(-c2ccncc2)s1 returned VIM-2 inh inactive, UBC9 SUMO inh inactive, Mot1-301 SUMO active, NALP1 inh inactive, IMP-1 inhibitor inactive, FID counter inactive and Yeast Mot1 SUMO inactive.
`COc1cc(OC)c(-c2cc(C(=O)O)ccc2OC)c(OC)c1` gave VIM-2 inh inactive, UBC9 SUMO inh inactive, Mot1-301 SUMO inactive, NALP1 inh inactive, IMP-1 inhibitor inactive and FID counter inactive.
`Cc1ccc(NC(=O)CCC(=O)c2cccs2)cc1F` gave VIM-2 inh inactive, UBC9 SUMO inh inactive, Mot1-301 SUMO inactive, NALP1 inh inactive, IMP-1 inhibitor inactive and FID counter inactive.
Screening CCc1ccc(NC(=O)Cc2ccc(OC)cc2)cc1 returned VIM-2 inh inactive, UBC9 SUMO inh inactive, Mot1-301 SUMO inactive, NALP1 inh inactive, IMP-1 inhibitor inactive and FID counter inactive.
`CCOCCCn1c(=S)[nH]c2cc(C(=O)NCC(OC)OC)ccc2c1=O` gave VIM-2 inh inactive, UBC9 SUMO inh inactive, Mot1-301 SUMO inactive, NALP1 inh inactive, IMP-1 inhibitor inactive and FID counter inactive.
Screening CC(C)C(O)(C(=O)NNc1ccccc1)C(C)C returned VIM-2 inh inactive, UBC9 SUMO inh inactive, Mot1-301 SUMO 583, NALP1 inh inactive, IMP-1 inhibitor inactive, FID counter inactive and Yeast Mot1 SUMO inactive.
CCOC(=O)Nc1sc(=S)n(C)c1C was read as VIM-2 inh inactive, UBC9 SUMO inh inactive, Mot1-301 SUMO 509.4, NALP1 inh inactive, IMP-1 inhibitor inactive, FID counter inactive and Yeast Mot1 SUMO inactive.
O=C(O)CCc1ccc(-c2cccs2)n1NC(=O)c1ccc(O)cc1 was read as VIM-2 inh inactive, UBC9 SUMO inh inactive, Mot1-301 SUMO inactive, NALP1 inh inactive, IMP-1 inhibitor inactive and FID counter inactive.
For CCN(C(=O)COC(=O)c1cc([N+](=O)[O-])ccc1N1CCOCC1)C1CCCCC1 the results were Mot1-301 SUMO 537.7 and Yeast Mot1 SUMO inactive.
Screening O=C(Nc1nccs1)c1ccc(S(=O)(=O)c2ccccc2)cc1 returned VIM-2 inh inactive, UBC9 SUMO inh inactive, Mot1-301 SUMO 695, NALP1 inh inactive, IMP-1 inhibitor inactive, FID counter inactive and Yeast Mot1 SUMO inactive.
For CCCC1(CCC)C(=O)NC(=NCCc2ccc(OC)c(OC)c2)NC1=O the results were VIM-2 inh inactive, UBC9 SUMO inh inactive, Mot1-301 SUMO inactive, NALP1 inh inactive, IMP-1 inhibitor inactive and FID counter inactive.

Screening data as filed in PubChem.
